# In ChEMBL document CHEMBL5661970 (Cancer Res, 2006):
# Calls of active or inactive are those of the source. The rule behind the calls is not given here.
# Assays:
# [1] = target: Platelet-derived growth factor receptor beta (Homo sapiens, UniProt P09619); experiment: Inhibition of PDGFR-beta (unknown origin) in presence of ATP
# Insulin receptor = Insulin receptor (Homo sapiens, UniProt P06213); experiment: Inhibition of insulin-R (unknown origin) in presence of ATP
# Summary of the method: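 Cell-free kinase assay using recombinant tyrosine kinases with 1 μmol/L ATP, run in quadruplicate. IC50 values determined.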
# [2] = target: T1, Mitogen-activated protein kinase 1 (Homo sapiens, UniProt P28482); experiment: Inhibition of ERK2 phosphorylation in bFGF-stimulated serum-starved human HUVEC cells by immunoblotting analysis; format: cell-based
# [3] = target: T1, Mitogen-activated protein kinase 1; experiment: Inhibition of ERK2 phosphorylation in EGF-stimulated serum-starved human HUVEC cells by immunoblotting analysis; format: cell-based
# HUVEC = experiment: Antiproliferative activity against VEGF-induced human HUVEC cells assessed as cell viability incubated for 72 hrs by WST-1 assay
# MDA-MB-231 [4] = experiment: Antitumor activity against human MDA-MB-231 cells xenografted in gamma-irradiation induced RH-rnu/rnu athymic rat assessed as tumor growth inhibition at 0.2 mg/kg, po administered once daily for 2 weeks and measured on day 14 relative to control; format: functional; settings: MDA-MB-231, light or radiation study, 336 h, read-out: TGI
# Summary of the method: (§1)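 Rats were γ-irradiated with 7 Gy whole body, and 24 h later received s.c. tumor cells. Fragments (20-30 mg) from ~1,500 mm3 tumors were then implanted s.c. into irradiated athymic rats. Oral dosing at 0.2 or 1 mg/kg or vehicle ran once daily for 2 weeks from day 0. Tumors were measured with calipers twice weekly (length×width²×0.5). TGI% was taken versus vehicle on day 14 (BxPC-3: day 13), with an unpaired t test on RTV.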
# LS174T = experiment: Antitumor activity against human LS174T cells xenografted in gamma-irradiation induced RH-rnu/rnu athymic rat assessed as tumor growth inhibition at 1.0 mg/kg, po administered once daily for 2 weeks and measured on day 14 relative to control; format: functional; settings: light or radiation study, 336 h, read-out: TGI; summary of the method: as §1
# BXPC-3 = experiment: Antitumor activity against human BXPC-3 cells xenografted in gamma-irradiation induced RH-rnu/rnu athymic rat assessed as tumor growth inhibition at 1.0 mg/kg, po administered once daily for 2 weeks and measured on day 13 relative to control; format: functional; settings: BXPC-3, light or radiation study, 336 h, read-out: TGI; summary of the method: as §1
# [5] = Antitumor activity against human CGL-9 cells xenografted in gamma-irradiation induced RH-rnu/rnu athymic rat assessed as tumor growth inhibition at 1.0 mg/kg, po administered once daily for 2 weeks and measured on day 14 relative to control; format: functional; settings: CGL-9, light or radiation study, 336 h, read-out: TGI
# Summary of the method: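 Human tumor cells inoculated s.c. in right flank of athymic rats 24 h after whole-body γ-irradiation (7 Gy, Co60); established ~1,500 mm3 tumors excised and 20-30 mg fragments implanted s.c. in irradiated rats. Oral dosing in 0.5% methyl cellulose vehicle from randomization (day 0). Tumor volume measured twice weekly by calipers, (length × width²) × 0.5; TGI% versus vehicle on day 14.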
# MDA-MB-231 [6] = experiment: Antitumor activity against human MDA-MB-231 cells xenografted in gamma-irradiation induced RH-rnu/rnu athymic rat assessed as relative tumor volume at 1 mg/kg, po administered once daily for 2 weeks and measured on day 7; format: functional
# Summary of the method: (§2)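 Tumor fragments were grown in γ-irradiated (7 Gy) athymic rats, followed by once-daily oral dosing at 1 mg/kg for 2 weeks. Tumor volume was measured with calipers as length×width²×0.5. Relative tumor volume was calculated as volume on day x divided by volume on day 0.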
# LoVo = experiment: Antitumor activity against human LoVo cells xenografted in gamma-irradiation induced RH-rnu/rnu athymic rat assessed as relative tumor volume at 1 mg/kg, po administered once daily for 2 weeks and measured on day 21; format: functional; summary of the method: as §2
# Calu-6 [7] = experiment: Antitumor activity against human Calu-6 cells xenografted in RH-rnu/rnu athymic rat assessed as tumor growth inhibition at 1.0 mg/kg, po administered […] by DCE-MRI analysis; format: functional, organism-based
# Summary of the method: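 Calu-6 tumor-bearing athymic rats were randomized at 274-287 mm3 and dosed orally at 0.2 or 1.0 mg/kg or vehicle once daily on days 0-13. Tumor growth was followed by T2-weighted MRI at 1.5 T through day 21.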
# Calu-6 [8] = experiment: Antitumor activity against human Calu-6 cells xenografted in RH-rnu/rnu athymic rat assessed as larger enclosed median lumen area by the halos in tumor by measuring vessel diameter at 0.2 mg/kg, po administered for 14 days by H33342 dye based fluorescence microscopic analysis; format: functional; settings: time 14 day
# Summary of the method: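 Calu-6 tumor-bearing athymic rats, three per group, received oral drug at 0.2 or 1 mg/kg or vehicle on days 0-13. They were killed 1 min after i.v. H33342 at 20 mg/kg on day 13. 10 µm cryosections were cut from five tumor levels at least 200 µm apart and examined under UV epifluorescence. The major axis of fluorescent halos around vessels was measured by image analysis, with a Mann-Whitney test.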
# Calu-6 [9] = experiment: Antitumor activity against human Calu-6 cells xenografted in RH-rnu/rnu athymic rat assessed as decreased microvessel density at 1 mg/kg, po administered for 14 days by immunofluorescence staining analysis relative to control; format: functional; set-up: scale not given: the % may be the effect or the level left; settings: time 14 day
# [10] = Apparent oral clearance in F344/N JcL-rnu athymic rat at 0.04 mg/kg, po measured upto 72 hrs by HPLC-MS/MS analysis; format: ADME, organism-based; settings: in vivo
# Summary of the method: (§3)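 Female F344/N JcL-rnu rats, four per group, single p.o. dose suspended in 0.5% methyl cellulose. Tail-vein blood sampled at set times to 72 h. Serum spiked with internal standard, deproteinated with acetonitrile, analysed by HPLC-MS/MS. Parameters derived by noncompartmental analysis.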
# [11] = Apparent oral volume of distribution in F344/N JcL-rnu athymic rat at 1 mg/kg, po measured upto 72 hrs by HPLC-MS/MS analysis; format: ADME, organism-based; settings: in vivo; summary of the method: as §3
# [12] = Half life in F344/N JcL-rnu athymic rat at 1 mg/kg, po measured upto 72 hrs by HPLC-MS/MS analysis; format: ADME, organism-based; settings: in vivo; summary of the method: as §3
# [13] = Cmax in F344/N JcL-rnu athymic rat at 0.2 mg/kg, po measured upto 72 hrs by HPLC-MS/MS analysis; format: ADME, organism-based; settings: in vivo; summary of the method: as §3
# [14] = Minimum concentration at steady state in F344/N JcL-rnu athymic rat at 0.2 mg/kg/day, po measured upto 72 hrs by HPLC-MS/MS analysis; format: ADME, organism-based; settings: in vivo
# Summary of the method: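 Steady-state serum levels for repeated oral 0.2 mg/kg daily dosing were simulated from single-dose serum data (female F344/N JcL-rnu rats, four per group, tail-vein sampling to 72 h, HPLC-MS/MS, noncompartmental analysis), not measured directly.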
# A549 = experiment: Antitumor activity against human A549 cells xenografted in F344/N Jcl-rnu athymic rat assessed as tumor regression at 0.2 mg/kg, po relative to control
# Calu-6 [15] = experiment: Antitumor activity against human Calu-6 cells xenografted in RH-rnu/rnu athymic rat assessed as tumor growth inhibition at 1.0 mg/kg, po administered once daily for 2 to 21 days by DCE-MRI analysis; settings: time 2-21 day
# Calu-6 [16] = experiment: Antitumor activity against human Calu-6 cells xenografted in RH-rnu/rnu athymic rat assessed as decrease in capillary permeability in tumor at 1 mg/kg, po measured on day 2 by DCE-MRI analysis relative to control; set-up: scale not given: the % may be the effect or the level left
# T1 sequence (P28482 whole entry): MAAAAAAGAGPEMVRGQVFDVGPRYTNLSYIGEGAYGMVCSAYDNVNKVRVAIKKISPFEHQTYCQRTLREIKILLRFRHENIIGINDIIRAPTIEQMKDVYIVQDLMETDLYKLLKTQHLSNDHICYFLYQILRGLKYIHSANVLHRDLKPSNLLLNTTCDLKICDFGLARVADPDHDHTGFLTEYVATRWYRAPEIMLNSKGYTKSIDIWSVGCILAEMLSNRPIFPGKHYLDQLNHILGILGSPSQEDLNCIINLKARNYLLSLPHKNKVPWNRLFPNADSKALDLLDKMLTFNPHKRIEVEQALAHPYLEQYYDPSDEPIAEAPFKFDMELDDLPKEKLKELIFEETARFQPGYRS
# Chain of Platelet-derived growth factor receptor beta (P09619 whole entry): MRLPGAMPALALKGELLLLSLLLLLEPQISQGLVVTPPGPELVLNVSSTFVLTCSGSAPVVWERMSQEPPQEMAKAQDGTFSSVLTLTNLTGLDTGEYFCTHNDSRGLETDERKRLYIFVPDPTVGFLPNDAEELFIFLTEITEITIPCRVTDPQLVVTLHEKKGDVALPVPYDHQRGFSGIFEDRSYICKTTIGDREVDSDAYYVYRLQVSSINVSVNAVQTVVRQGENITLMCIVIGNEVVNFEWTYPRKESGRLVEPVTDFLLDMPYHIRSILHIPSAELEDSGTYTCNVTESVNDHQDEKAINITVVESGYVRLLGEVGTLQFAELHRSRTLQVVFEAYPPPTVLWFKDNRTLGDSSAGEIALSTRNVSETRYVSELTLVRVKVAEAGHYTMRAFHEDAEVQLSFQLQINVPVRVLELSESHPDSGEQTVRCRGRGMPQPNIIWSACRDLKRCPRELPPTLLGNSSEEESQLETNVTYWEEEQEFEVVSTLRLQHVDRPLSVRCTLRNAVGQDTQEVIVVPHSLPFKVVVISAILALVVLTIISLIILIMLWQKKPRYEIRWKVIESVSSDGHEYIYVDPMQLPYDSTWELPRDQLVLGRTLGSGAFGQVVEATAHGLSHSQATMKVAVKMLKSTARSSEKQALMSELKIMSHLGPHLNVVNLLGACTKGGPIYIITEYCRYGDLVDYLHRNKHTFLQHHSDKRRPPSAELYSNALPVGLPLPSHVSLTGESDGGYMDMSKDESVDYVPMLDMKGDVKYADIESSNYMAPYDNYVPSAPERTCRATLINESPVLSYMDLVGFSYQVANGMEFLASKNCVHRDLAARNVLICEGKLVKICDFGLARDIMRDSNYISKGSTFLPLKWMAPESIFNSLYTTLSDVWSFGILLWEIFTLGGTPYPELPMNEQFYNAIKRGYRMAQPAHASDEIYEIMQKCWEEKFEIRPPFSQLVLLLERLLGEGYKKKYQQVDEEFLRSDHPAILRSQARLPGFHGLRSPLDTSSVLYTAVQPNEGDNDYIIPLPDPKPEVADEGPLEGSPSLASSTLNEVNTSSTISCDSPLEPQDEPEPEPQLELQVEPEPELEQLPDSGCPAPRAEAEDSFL
# Chain of Insulin receptor (P06213 28-758 limits assumed): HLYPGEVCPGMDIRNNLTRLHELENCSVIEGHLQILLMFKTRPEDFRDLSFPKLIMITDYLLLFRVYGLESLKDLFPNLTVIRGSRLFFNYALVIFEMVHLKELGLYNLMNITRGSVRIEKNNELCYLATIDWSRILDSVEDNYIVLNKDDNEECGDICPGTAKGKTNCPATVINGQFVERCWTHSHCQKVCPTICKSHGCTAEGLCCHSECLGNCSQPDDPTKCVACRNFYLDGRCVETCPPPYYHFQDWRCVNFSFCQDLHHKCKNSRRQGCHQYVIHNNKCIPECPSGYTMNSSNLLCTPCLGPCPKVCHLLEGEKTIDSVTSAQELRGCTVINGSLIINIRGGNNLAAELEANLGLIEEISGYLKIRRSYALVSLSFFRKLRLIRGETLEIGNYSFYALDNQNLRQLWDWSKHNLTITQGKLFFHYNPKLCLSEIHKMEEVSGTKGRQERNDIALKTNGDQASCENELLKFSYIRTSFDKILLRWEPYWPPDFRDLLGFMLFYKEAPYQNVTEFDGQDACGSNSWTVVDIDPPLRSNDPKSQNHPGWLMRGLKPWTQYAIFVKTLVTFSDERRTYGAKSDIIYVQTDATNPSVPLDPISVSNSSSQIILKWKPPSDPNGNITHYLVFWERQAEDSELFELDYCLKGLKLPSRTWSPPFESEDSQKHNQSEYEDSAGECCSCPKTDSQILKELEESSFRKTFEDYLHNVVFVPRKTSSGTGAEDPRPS
# Chain of Insulin receptor (P06213 763-1382 limits assumed): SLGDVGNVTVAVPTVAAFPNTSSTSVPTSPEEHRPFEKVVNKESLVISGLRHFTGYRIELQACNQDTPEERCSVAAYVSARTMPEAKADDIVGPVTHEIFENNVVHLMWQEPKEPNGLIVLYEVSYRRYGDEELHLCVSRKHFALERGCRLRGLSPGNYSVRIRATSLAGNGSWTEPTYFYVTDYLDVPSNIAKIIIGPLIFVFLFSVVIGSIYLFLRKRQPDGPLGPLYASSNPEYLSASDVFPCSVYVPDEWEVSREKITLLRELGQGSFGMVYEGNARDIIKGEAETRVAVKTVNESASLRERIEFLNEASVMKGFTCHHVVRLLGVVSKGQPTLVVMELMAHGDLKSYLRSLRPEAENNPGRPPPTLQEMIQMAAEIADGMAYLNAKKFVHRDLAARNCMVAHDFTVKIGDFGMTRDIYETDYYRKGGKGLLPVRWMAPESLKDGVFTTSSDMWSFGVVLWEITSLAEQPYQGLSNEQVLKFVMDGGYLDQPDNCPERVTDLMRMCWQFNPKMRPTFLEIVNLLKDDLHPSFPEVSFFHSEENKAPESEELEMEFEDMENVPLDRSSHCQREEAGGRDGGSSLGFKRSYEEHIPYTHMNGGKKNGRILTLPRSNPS
structure (smiles),measurement,setting,value
COc1cc2nccc(Oc3ccc(NC(=O)Nc4cc(C)on4)c(Cl)c3)c2cc1OC [TIVOZANIB],IC50,[1],49 nM
same,IC50,Insulin receptor,> 1000 nM
same,inhibition,[2],inactive
same,inhibition,[3],inactive
same,IC50,HUVEC,0.67 nM
same,inhibition in vivo at 0.2 mg/kg,MDA-MB-231 [4],77%
same,inhibition in vivo at 1 mg/kg,LS174T,99.7%
same,inhibition in vivo at 1 mg/kg,BXPC-3,93.5%
same,inhibition in vivo at 1 mg/kg,[5],96.2%
same,Activity,MDA-MB-231 [6],0.89
same,Activity,LoVo,0.85
same,Activity,Calu-6 [7],Active
same,Activity,Calu-6 [8],57.9 um
same,Activity,Calu-6 [9],71.2%
same,CL/F,[10],2.03 mL/min/kg
same,Vd/F,[11],1.54 L/kg
same,half-life,[12],8.13 h
same,Cmax,[13],108 ng/mL
same,Cminss,[14],22.2 ng/mL
same,tumor regression % at 0.2 mg/kg,A549,2%
same,Activity,Calu-6 [15],Active
same,Activity,Calu-6 [16],55%
